ADAM10 inh = ADAM10 inhibition, QFRET primary screen; AID 720582; O14672; hit rate 0.62% among 370,000; recombinant ADAM10, EDANS/DABCYL FRET peptide cleavage, 3 h; inhibition, % at 7 µM;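 active = inhibition above a per-campaign cutoff equal to the mean of compounds falling between control-based bounds plus 3 SD, cut at about 20% in these data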
Target sequence (O14672 214-748 limits assumed): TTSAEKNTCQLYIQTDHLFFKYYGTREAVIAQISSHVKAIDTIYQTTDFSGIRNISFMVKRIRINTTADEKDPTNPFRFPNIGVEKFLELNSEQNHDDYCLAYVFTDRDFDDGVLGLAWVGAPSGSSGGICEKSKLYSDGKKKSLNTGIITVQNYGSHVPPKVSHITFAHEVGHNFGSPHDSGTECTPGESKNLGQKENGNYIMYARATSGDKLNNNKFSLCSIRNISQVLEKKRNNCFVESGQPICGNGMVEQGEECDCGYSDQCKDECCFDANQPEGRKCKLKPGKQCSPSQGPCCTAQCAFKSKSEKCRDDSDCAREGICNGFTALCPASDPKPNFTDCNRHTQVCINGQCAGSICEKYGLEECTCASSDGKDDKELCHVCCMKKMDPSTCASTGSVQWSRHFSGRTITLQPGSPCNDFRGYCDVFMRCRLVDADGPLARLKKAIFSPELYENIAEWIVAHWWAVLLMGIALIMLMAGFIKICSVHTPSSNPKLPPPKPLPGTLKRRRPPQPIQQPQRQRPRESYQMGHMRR
ADAM17 inh = inhibits human ADAM17. inhibition, % at 6.95 µM. P78536. recombinant ADAM17, EDANS/DABCYL FRET peptide cleavage. AID 720648. hit rate 0.83% among 370,000;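 active = inhibition above the mean of compounds lying between control limits plus 3 SD, set per campaign, cut at about 8.5% in these data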
FAS-TE inh = inhibitors of human fatty acid synthase thioesterase domain. recombinant FAS-TE, OMFH fluorogenic substrate, fluorescence endpoint. P49327. inhibition, % at 15 µM. AID 602261. hit rate 0.67% among 360,000;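 active = compounds whose normalised, plate-corrected inhibition of enzyme fluorescence in the single-dose primary screen is 50% or more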
CendR NRP1 mod = NRP-1/CendR interaction modulation; O14786; FAM-RPARPAR peptide binding to NRP-1, fluorescence polarization; inhibition, % at 25 µM; hit rate 0.85% among 360,000;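 active = inhibition or corrected inhibition above about 18%, plus a signal ratio from 0.5 to 1.5, limit read from the data, passing the limit was not always enough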
Arr AP2 block = inhibitors of human beta-arrestin and AP2 interaction | FITC-arrestin peptide / GST-AP2 beads, flow cytometry; AP2 beta2 appendage carries R879A mutation | inhibition, % at 10 µM | hit rate 0.31% among 340,000 | AID 504490;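 active = inhibition above a set limit, near 3 SD of compounds lacking own fluorescence, cut at about 54% in these data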
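test system = AP2 appendage R879A on GSH beads | buffer or medium = PBS plus Tween 20 (0.05%) and BSA (0.1%) | incubation = 12 min plus 1 h, RT | detection = bead flow cytometry, FITC channel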
CaV13 FRET inh = Primary screen for inhibitors of IQ motif and Ca2+-dependent inactivation inhibitor domain binding in CACNA1D, Förster resonance energy transfer in living cells, …; AID 743397; inhibition, % at 12.3 µM; hit rate 0.098% among 340,000; HEK cells, CFP/YFP FRET ICDI-IQ, plate reader, 10 min; percent FRET-ratio fall versus neutral wells;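 active = mean replicate inhibition of at least 30% and at least 1% of replicates passing that level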
FAS-TE inh conf = confirmation of human fatty acid synthase thioesterase inhibitors; shares compounds with FAS-TE inh; recombinant FAS-TE, OMFH fluorogenic substrate, fluorescence; inhibition, % at 15 µM; hit rate 45% among 2,300;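 active = compounds inhibiting the enzyme by at least 50% at 15 µM in any one of the replicates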
Each line names hits and unclear results; the compound was inactive in the other large screens (follow-up assays come after a bar, where shown). This is a sample that favours compounds with a hit; in the whole collection about 2.9% have one here.

CCCOc1ccc(NC(=O)CC2C(=O)N(C)C(=S)N2Cc2cccs2)cc1 (centres undefined)	FAS-TE inh 63.9 (no result: CaV13 FRET inh) | FAS-TE inh conf 65.4
Cc1ccc(-c2nnc(COC(=O)c3cc(=O)[nH]c4ccccc34)o2)cc1	FAS-TE inh 66 | FAS-TE inh conf 49
Cn1c(=O)cc(SCC(=O)NCCC2=CCCCC2)c2cc(Cl)ccc21	FAS-TE inh 69 | FAS-TE inh conf inactive
Cc1cc([N+](=O)[O-])nn1CC(=O)N/N=C/c1ccccc1Br	FAS-TE inh 62.8 | FAS-TE inh conf 68.5
CCNc1nc(NCC)n2c(SC(C(=O)Nc3cc(C)ccc3C)c3ccccc3)nnc2n1 (centres undefined)	none
CC1CCN(C(=O)c2ncn3c2C(=O)NC[C@H]3C)CC1	none (no result: FAS-TE inh, CendR NRP1 mod, Arr AP2 block)
c1ccc(CCN2CCN=C2Nc2ccccc2)cc1	none
COC(=O)C[C@@H]1CC[C@H](NC(=O)c2ccc3c(c2)OCO3)[C@@H](CO)O1	none (no result: FAS-TE inh, Arr AP2 block)
CC(C)Cn1c(N)c(C(=O)COC(=O)c2ccc3c(c2)OCCO3)c(=O)n(C)c1=O	none
Cn1c(=O)c([N+](=O)[O-])c(N2CCN(Cc3ccc4c(c3)OCO4)CC2)c2ccccc21	FAS-TE inh 86 | FAS-TE inh conf 54
CC(C)CCN1C(=O)c2ccc(C(=O)NCc3ccccn3)cc2C1=O	none
CC1=C(O)C(=O)C(c2c(C)cc(C)c(Br)c2C)=C(O)C1=O	FAS-TE inh 68 (no result: Arr AP2 block) | FAS-TE inh conf 78
C[C@H]1CN(C(=O)OC(C)(C)C)CCN1c1ccc(N2CC[C@H](O)C2)c(C#N)c1	none (no result: FAS-TE inh, CendR NRP1 mod, Arr AP2 block)
CCC(C)NC(=O)CN1C(=O)C2CCCCN2C(=O)c2ccccc21 (centres undefined)	none (no result: FAS-TE inh, CendR NRP1 mod, Arr AP2 block, CaV13 FRET inh)
Cc1ccc([C@H]2C[C@@H](O)[C@H](n3cc(-c4ccc(F)cc4)nn3)CN2C(=O)c2cccs2)cc1	none (no result: Arr AP2 block)
CCN1C(=O)[C@H]2[C@@H](c3ccc(-c4ccc5c(c4)OCO5)c(OC)c3)N[C@@](CC(C)C)(C(=O)OC)[C@H]2C1=O	none
COc1cc(OC)c(N(C)S(=O)(=O)c2cccc(C(=O)Nc3nccs3)c2)cc1Cl	FAS-TE inh 66.0 | FAS-TE inh conf inactive
Cc1ccc(C2CC(c3ccc(Cl)cc3)=NNC2=O)cc1 (centres undefined)	none
C/C(CCC1CC(C)(C)OC1=O)=N\NC(N)=S (centres undefined)	none
O=C1[C@@H]2CSCCS(=O)(=O)N2C(=O)N1C1CCCCC1	none (no result: FAS-TE inh, CendR NRP1 mod, Arr AP2 block)
O=C1CSc2ccc(C(=O)Nc3cccc(S(=O)(=O)Nc4ccc(Br)cc4)c3)cc2N1	ADAM10 inh 48, ADAM17 inh 17, FAS-TE inh 50 | FAS-TE inh conf inactive
Cc1ccccc1Cn1cc(COC(=O)NCCc2c[nH]c3ccccc23)nn1	none (no result: FAS-TE inh, CendR NRP1 mod, Arr AP2 block, CaV13 FRET inh)
CN(C)S(=O)(=O)c1ccc(N2CCCC2)c(C(=O)Nc2nc3c(ccc4ccccc43)s2)c1	FAS-TE inh 92 | FAS-TE inh conf inactive
CCN(C[C@H]1N[C@@](Cc2ccccc2)(C(=O)OC)[C@H]2C(=O)N(C)C(=O)[C@@H]12)S(=O)(=O)c1ccc(-c2ccccc2)cc1	FAS-TE inh 51.6 | FAS-TE inh conf inactive
O=C(CCC(=O)Nc1ccc(Br)cc1)N/N=C/c1cc([N+](=O)[O-])ccc1O	FAS-TE inh 56.3 | FAS-TE inh conf 63.5
Cc1c(C(=O)NCc2cccc(Cl)c2)sc(=O)n1Cc1cccc(F)c1	none (no result: Arr AP2 block)
CCCCn1c(CN2CCN(c3ccccc3)CC2)nc2c1c(=O)n(C)c(=O)n2C	FAS-TE inh 50.4 (no result: ADAM10 inh, ADAM17 inh, CaV13 FRET inh) | FAS-TE inh conf 49.6
COc1ccc(C(=O)C2CCCN(C(=O)CSC)C2)cc1OC (centres undefined)	none
CCOc1ccccc1Nc1nnc(SC(C)C(=O)Nc2nc(-c3ccccc3)cs2)s1 (centres undefined)	FAS-TE inh 76 | FAS-TE inh conf inactive
COc1ccc(C(C(=O)NC2CCCC2)N(C(=O)c2snc(-c3ccc(F)cc3)c2N)c2ccc(OC)cc2)cc1 (centres undefined)	FAS-TE inh 59 | FAS-TE inh conf inactive
CCn1c(C)c(C(C)=O)c(N2CCN(C(c3ccccc3)c3ccccc3)CC2)nc1=S	FAS-TE inh 69.7 | FAS-TE inh conf 60.8
COc1ccc(C(C)(C)C)cc1NC(=O)c1cc(S(=O)(=O)N(C)C)ccc1N1CCCC1	FAS-TE inh 68 | FAS-TE inh conf inactive
Cc1ccc(N=Nc2c(N)nn3c(C)cc(C)nc23)cc1	none
C=CCC1(CC=C)CCCN1C(=O)c1cc(COc2cncc(Cl)c2)on1	none (no result: CaV13 FRET inh)
O=C(NNC(=S)NC(=O)c1ccccc1Cl)c1cccc([N+](=O)[O-])c1	none
C#CCN1CC(N(C)CCO)CS1(=O)=O (centres undefined)	none (no result: FAS-TE inh, CendR NRP1 mod, Arr AP2 block, CaV13 FRET inh)
O=C(CSc1nnc(-c2c[nH]c3ccccc23)o1)N1c2ccccc2CCc2ccccc21	FAS-TE inh 55 | FAS-TE inh conf inactive
Cc1cccc(NC(=O)CCC(=O)N/N=C/c2cc([N+](=O)[O-])ccc2O)c1	none
COc1ccc(C(C(=O)NC2CCCCC2)N(C(=O)c2sc(C)nc2C)c2ccccc2)cc1 (centres undefined)	none
COc1ccc2sc(-c3ccc(S(C)(=O)=O)cc3)c(-c3ccc4c(c3)OCCO4)c2c1	FAS-TE inh 57 | FAS-TE inh conf inactive
O=[N+]([O-])c1cccc(OCCN2CCC(Cc3ccccc3)CC2)c1	FAS-TE inh 63.1 | FAS-TE inh conf 67.3
O=C(NCCc1cccs1)C12CN(Cc3ccccc3)CC1C(c1cccc([N+](=O)[O-])c1)=NO2 (centres undefined)	FAS-TE inh 51 | FAS-TE inh conf inactive
COc1ccc(COC(=O)c2cc([N+](=O)[O-])ccc2N2CCOCC2)cc1F	FAS-TE inh 54 | FAS-TE inh conf inactive
CCN1C(=O)[C@H]2[C@@H](c3ccc(-c4ccc(Cl)c(Cl)c4)cc3)N[C@@](Cc3ccccc3)(C(=O)OC)[C@H]2C1=O	FAS-TE inh 89.2 | FAS-TE inh conf inactive
N#Cc1cc(NC2CCCC2)c([N+](=O)[O-])cc1C#N	FAS-TE inh 54 | FAS-TE inh conf inactive
COc1ccc(C2c3ccc(O)cc3Oc3ncn4nc(-c5ccccn5)nc4c32)cc1OC (centres undefined)	none
Cc1cc(/C=N/n2c(COc3ccccc3)nc3ccccc3c2=O)c(O)c([N+](=O)[O-])c1	FAS-TE inh 60 | FAS-TE inh conf inactive

Screening results as filed in PubChem.
